Test results from ChEMBL document CHEMBL5131498, “Synthesis and biological evaluation of orally active prodrugs and analogs of para-aminosalicylic acid (PAS)” (Eur J Med Chem, 2022).
Converted amounts (≈) assume the structure as drawn.

Experiments:
Assay type in all cases: functional
[1] = test system: Mycobacterium tuberculosis; assay: Antimycobacterial activity against PAS resistant Mycobacterium tuberculosis H37Rv harboring R49W mutant assessed as inhibition of bacterial growth measured after 2 weeks by microbroth dilution method
Outline: (§1)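 Diluted 1000-fold into 96-well plates with 2-fold serial compound dilutions and incubated at 37 °C for 2 weeks. Growth scored by mirror at 1 and 2 weeks. MIC is the lowest concentration completely inhibiting growth; tested in duplicate. DMSO, isoniazid and linezolid served as controls.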

[2] = test system: Mycobacterium tuberculosis; assay: Antimycobacterial activity against multidrug resistant Mycobacterium tuberculosis H37Rv assessed as inhibition of bacterial growth measured after 2 weeks by microbroth dilution method; settings: 336 h; outline: as §1
[3] = test system: Mycobacterium tuberculosis; assay: Antimycobacterial activity against PAS resistant Mycobacterium tuberculosis H37Rv harboring S150G mutant assessed as inhibition of bacterial growth measured after 2 weeks by microbroth dilution method; outline: as §1
[4] = test system: Mycobacterium tuberculosis; assay: Antimycobacterial activity against PAS resistant Mycobacterium tuberculosis H37Rv harboring E153A mutant assessed as inhibition of bacterial growth measured after 2 weeks by microbroth dilution method; outline: as §1
[5] = test system: Mycobacterium tuberculosis; assay: Antimycobacterial activity against extensively drug resistant Mycobacterium tuberculosis H37Rv assessed as inhibition of bacterial growth measured after 2 weeks by microbroth dilution method; settings: 336 h; outline: as §1

| Compound | MIC90 [1] | MIC90 [2] | MIC90 [3] | MIC90 [4] | MIC90 [5] |
| --- | --- | --- | --- | --- | --- |
| Nc1ccc(C(=O)O)c(O)c1 [AMINOSALICYLIC ACID] | 12.5 µM (≈ 1.91 µg/mL) | 0.2 µM (≈ 0.0306 µg/mL) | 12.5 µM (≈ 1.91 µg/mL) | 12.5 µM (≈ 1.91 µg/mL) | ≥ 50 µM |
| Nc1cc(O)c(C(=O)O)cc1F | >=50 uM | 6.3 µM (≈ 1.08 µg/mL) | >=50 uM | >=50 uM | ≥ 50 µM |
| NNC(=O)c1ccncc1 [ISONIAZID] | 0.3 µM (≈ 0.0411 µg/mL) | 0.4 µM (≈ 0.0549 µg/mL) | 0.3 µM (≈ 0.0411 µg/mL) | 0.3 µM (≈ 0.0411 µg/mL) | 6.3 µM (≈ 0.864 µg/mL) |
| CC(=O)NC[C@H]1CN(c2ccc(N3CCOCC3)c(F)c2)C(=O)O1 [LINEZOLID] | 1.9 µM (≈ 0.641 µg/mL) | 0.8 µM (≈ 0.27 µg/mL) | 1.9 µM (≈ 0.641 µg/mL) | 1.9 µM (≈ 0.641 µg/mL) | 0.9 µM (≈ 0.304 µg/mL) |
